From PubChem
OX1R antag-1 – blocks the human orexin 1 receptor | O43613 | CHO/OX1R cells, Fluo-8 calcium fluorescence, orexin A | inhibition, % at 5 µM | hit rate 0.43% among 330,000 | AID 434989;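 active = inhibition above its plate's threshold, mean inhibition of all tested compounds on the plate plus 3 SD, cut at about 37% in these data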;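 note: 0% = orexin A challenge wells and 100% = SB-334867-A antagonist wells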
TAAR1 antagonist – human TAAR1 antagonism; hit rate 1.5% among 360,000; inhibition, % at 3 µM; CHO RD-HGA16 TAAR1, Fluo-8 calcium fluorescence, antagonist;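 active = inhibition above a per-plate cutoff, the mean inhibition of test compounds on that plate plus 3 SD, cut at about 49% in these data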;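 note: 0% = DMSO plus EC80 beta-PEA response and 100% = DMSO alone without agonist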
Target sequence (Q96RJ0 whole entry, looked up): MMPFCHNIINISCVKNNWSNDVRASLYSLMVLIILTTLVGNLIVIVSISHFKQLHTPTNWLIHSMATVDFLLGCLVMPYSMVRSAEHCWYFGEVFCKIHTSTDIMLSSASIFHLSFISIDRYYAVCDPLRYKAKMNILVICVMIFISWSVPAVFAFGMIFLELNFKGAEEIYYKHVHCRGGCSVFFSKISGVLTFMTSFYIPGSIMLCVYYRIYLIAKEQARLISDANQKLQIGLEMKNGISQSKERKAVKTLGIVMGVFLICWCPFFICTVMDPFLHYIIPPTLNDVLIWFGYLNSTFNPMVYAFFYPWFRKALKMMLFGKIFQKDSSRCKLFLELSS
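Test system – hTAAR1-expressing CHO RD-HGA16 cells, Gα16-coupled · Also added – β-PEA at EC80 concentration, post-compound challenge · Compound – 3 µM, single point · Incubation – dye loading 75 min at 37 °C, then 30 min room temperature · Measured by – Fluo-8 intracellular calcium dye fluorescence, real-time kinetic reads · Benchmarks – vehicle and agonist controls · Replicates – singlicate, one well per test compound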
OX1R antag-2 – antagonists of human orexin 1 receptor (OX1R); O43613; OX1R-expressing cells, FRET antagonist read-out; inhibition, % at 6.6 µM; hit rate 1.8% among 330,000; in the data active = inhibition mostly above about 38%, no sharp cut-off; inactive = mostly below about 40%;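 note: 0% = agonist challenge alone and 100% = reference antagonist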
GPR7 antag – blocks human GPR7 receptor signaling. hit rate 1.1% among 290,000. GPR7-expressing cells, fluorescence antagonist assay. inhibition, % at 4.4 µM. P48145; in the data active = inhibition above about 16%, passing the limit was not always enough;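 note: cells stimulated with the agonist NPW; 0% = agonist with vehicle and 100% = vehicle without agonist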
Target sequence (P48145 whole entry, looked up): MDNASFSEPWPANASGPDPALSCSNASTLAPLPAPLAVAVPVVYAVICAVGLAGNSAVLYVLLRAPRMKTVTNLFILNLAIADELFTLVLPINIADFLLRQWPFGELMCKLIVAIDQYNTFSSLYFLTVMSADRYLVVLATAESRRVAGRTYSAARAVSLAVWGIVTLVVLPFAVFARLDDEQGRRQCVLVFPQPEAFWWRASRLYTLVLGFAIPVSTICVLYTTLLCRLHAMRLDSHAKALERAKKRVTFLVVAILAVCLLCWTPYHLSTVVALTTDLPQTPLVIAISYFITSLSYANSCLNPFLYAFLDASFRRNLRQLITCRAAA
CHO parental Ca – counter-screen: ATP calcium response change in parental CHO cells | parental CHO-K1, ATP-induced calcium, Fluo-8 fluorescence | inhibition, % at 5.6 µM | hit rate 0.63% among 330,000 | AID 463079;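 active = inhibition above that plate's mean sample inhibition plus 3 SD, cut at about 26% in these data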;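 note: 0% = ATP-challenged DMSO wells and 100% = DMSO wells without ATP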
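Test system: untransfected parental CHO cell line; also added: ATP stimulus; dosing: 5.6 µM, single dose; signal: calcium-sensitive Fluo-8 fluorescence; measure: percent inhibition of ATP-evoked calcium rise, normalized to controls; benchmarks: low control ATP plus DMSO, high control DMSO only; replication: one well per compound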
TAAR1 ag – agonists of human TAAR1. Q96RJ0. CHO RD-HGA16 TAAR1, Fluo-8 calcium fluorescence; vehicle wells 0%, saturating PEA agonist 100%. activation, % at 3 µM. hit rate 0.99% among 360,000;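 active = activation above the mean activation of all test compounds in the run plus 3 SD, cut at about 38% in these data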
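Assay system: CHO-derived RD-HGA16 cells with stable Gα16 and human TAAR1; timing: 17-24 h seeding, 75 min 37 °C dye, 30 min RT; read-out: % activation from peak over basal fluorescence ratio, DMSO-to-PEA scaled; measured by: kinetic Fluo-8 calcium fluorescence; benchmarks: low control DMSO, high control PEA (EC100); doses: 3 µM single concentration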
GPR7 antag conf – human GPR7 antagonism, confirmation assay | shares compounds with GPR7 antag | GPR7-expressing cells, calcium fluorescence antagonist mode | inhibition, % at 4.4 µM | hit rate 52% among 2,400 | AID 1952; in the data active = inhibition above about 24%;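 note: stimulated with the GPR7 agonist NPW; 0% = agonist plus vehicle and 100% = vehicle alone without agonist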
MCHR1 antag – antagonizes human MCHR1, a GPR7 antagonist counter-screen; shares compounds with GPR7 antag; MCHR1-expressing cells, fluorescence antagonist assay; inhibition, % at 4.4 µM; hit rate 62% among 2,400; in the data active = inhibition above about 22%;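 note: 0% = vehicle with agonist and 100% = vehicle without agonist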
* = called active by the depositor; . = no result given. Rows were chosen to be rich in hits. Some 4.6% of all compounds tested hit in one or more screens of this group.

SMILES	OX1R antag-1	TAAR1 antagonist	OX1R antag-2	GPR7 antag	CHO parental Ca	TAAR1 ag	GPR7 antag conf	MCHR1 antag
OC(COc1ccccc1)Cn1c2ccccc2c2ccccc21 (configuration not stated)	-7	-19	11	-2	-4	8	.	.
CCOC(=O)c1c(NC(=O)c2ccco2)sc2c1CCCC2	-9	-1	8	-14	-5	7	.	.
CCCCCCCCN1C(=O)[C@@H](CC(=O)N2CCSCC2)C[C@@]2(C(=O)OC)C1=C[C@H](C(C)(C)C)O[C@@H]2C	.	-12	.	.	.	-1	.	.
COc1cccc(NC(=O)CCC(=O)Nc2cccc(OC)c2)c1	-8	14	15	-6	6	1	.	.
CC(CC(=O)NC1CCCC1)c1ccccc1 (configuration not stated)	-36	5	32	34*	-2	7	5	-1
COc1ccc(Nc2nnc(-c3ccc(C(N)=O)cc3)c3ccccc23)cc1	-16	3	20	34*	-12	1	5	15
O=C(O)c1ccc(N/N=C/c2ccc(-c3cccc(Cl)c3)o2)cc1	1	31	6	-1	1	35	.	.
CN(C)c1ccc(/C=C(\C#N)c2ccccn2)cc1	-18	12	24	30*	-10	2	9	47*
CCC(=O)N1CCN(c2ccc(Cl)cc2NC(=O)c2ccc([N+](=O)[O-])o2)CC1	-35	24	28	4	-22	7	.	.
NC(=O)COc1ccc(C(=O)NCC2(N3CCOCC3)CCCCC2)cc1	-2	4	6	.	-12	0	.	.
CC(OC(=O)CCCNC(=O)c1ccc(Cl)cc1)C(=O)N(C)Cc1ccccc1 (configuration not stated)	-15	-14	30	35*	-13	3	-2	5
CCOc1ccc(NC(=O)Nc2nc(SCC)ns2)cc1	-5	18	41	25*	37*	6	33*	66*
O=C(O)c1ccc(CNS(=O)(=O)c2ccc3ccccc3c2)cc1	4	0	23	23*	13	3	6	-4
O=C(CCN1CCc2ccccc2C1)c1ccc2c(c1)OCCO2	-36	.	11	23*	-11	.	12	22*
Cc1onc(C(=O)Nc2cccc(C(F)(F)F)c2)c1[N+](=O)[O-]	-1	3	16	-8	2	-1	.	.
CCCC[C@@H]1CNC(=O)C(=O)N1CCCC	.	-15	.	.	.	2	.	.
O=C(NCc1cccnc1)c1cc(C2CCCCN2S(=O)(=O)c2cccs2)on1 (configuration not stated)	.	-8	.	.	.	4	.	.
O=C(Nc1ccc(F)cc1)c1cccc(N2C(=O)C3C4C=CC(C5CC45)C3C2=O)c1 (configuration not stated)	-20	40	15	26*	-8	9	24*	45*
O=C(NCc1ccccc1Cl)[C@H]1CCCN1C(=O)[C@H]1CCCN1C(=O)c1ccccc1	.	-11	.	.	.	9	.	.
Nc1ncnc2c1ncn2[C@@H]1O[C@H](C(=O)N2CCC[C@@H]2C(=O)OCc2ccccc2)[C@@H](O)[C@H]1O	.	-1	.	.	.	2	.	.
O=C(Oc1ccc(C(=S)N2CCOCC2)cc1)c1ccccc1	-17	19	11	42*	2	2	26*	15
CCOc1ccc(CC(=N)C2=C(O)CC(C)(C)CC2=O)cc1OCC	-16	-3	27	-10	-6	-1	.	.
O=C(CC[C@H]1O[C@@H](n2cnc3c(NC(=O)c4ccccc4)ncnc32)[C@H](O)[C@@H]1O)NCc1ccc(OC(F)(F)F)cc1	.	8	.	.	.	2	.	.
N=c1n(CCO)c2ccccc2n1CCOc1ccc(Cl)cc1Cl	-14	-18	18	31*	9	9	58*	43*
CCCOc1ccc(NC(=O)c2c(-c3ccccc3)noc2C)cc1	-19	2	1	-11	-17	-3	.	.
SMILES	OX1R antag-1	TAAR1 antagonist	OX1R antag-2	GPR7 antag	CHO parental Ca	TAAR1 ag	GPR7 antag conf	MCHR1 antag
COCCCn1c(C(=O)NCCN2CCOCC2)cc2c(=O)n3ccccc3nc21	-18	4	52	-3	-6	1	.	.
CCOC(=O)N1CCN(Cc2nc3cc(NC(=O)c4cccs4)ccc3n2CC)CC1	-9	15	13	8	-15	5	.	.
CCN(CC)c1ccc(S(=O)(=O)N2CCOCC2)cc1NC(=O)CSC(=S)N1CCCC1	-37	-36	-9	44*	-4	-2	24*	48*
CCc1ccc([C@@H]2C[C@H]3[C@@H](CN2S(=O)(=O)c2ccc(C)cc2)C(=O)C[C@@H](c2ccccc2F)N3S(=O)(=O)c2ccc(C)cc2)cc1	.	-3	.	.	.	1	.	.
O=C1c2ccccc2S(=O)(=O)c2cc(C(=O)N3CCN(c4c(Cl)cncc4Cl)CC3)ccc21	-8	35	6	.	-15	8	.	.
NS(=O)(=O)c1ccc(N=Nc2ccc(O)c3ncccc23)cc1	-15	-11	3	-3	-3	1	.	.
CC(Nc1nc(N2CCCCC2)nc2ccccc12)c1ccccc1 (configuration not stated)	-25	8	3	24*	-12	33	30*	57*
O=S(=O)(Cc1ccc(Cl)cc1)NCc1cccnc1	-15	-2	12	25*	-13	7	-4	-3
CC(=O)Oc1ccc(C(c2ccc(OC(C)=O)cc2)c2ccccn2)cc1	-1	-11	5	66*	1	1	76*	47*
CCN(CC(=O)Nc1cc(Cl)ccc1C)c1ncnc2sc(C)c(C)c12	-22	11	25	23*	-16	2	11	44*
CC(C)c1ccc(Oc2cccc3c2S(=O)(=O)N([C@H](C)c2ccccc2)C[C@@H](COCc2ccccc2)O3)cc1	.	-11	.	.	.	0	.	.
CCOc1ncccc1C(=O)Nc1ccc2c(c1)OCO2	-15	-31	12	-4	-20	-2	.	.
Cc1cccc(S(=O)(=O)N2C[C@@H](O)COC[C@@H]3O[C@H](CC(=O)NCCCN4CCOCC4)CC[C@H]32)c1	.	6	.	.	.	3	.	.
COc1ccnc(Oc2ccc(F)cc2)c1C(=O)N/C=N/OCc1ccc(F)cc1	3	19	5	.	-7	49*	.	13
O=C(Nc1cccc(S(=O)(=O)Nc2ccc(Cl)cc2)c1)c1ccc(Cl)nc1	-3	42	44	24*	11	24	66*	70*
